Laboratory results published in article PMC11408689 (Nature Communications, 2024).
Positions count from the first letter of the chain named. Values joined by “and” are separate entries in the source; they are usually repeats but may differ in a detail not shown here. Equal entries are not always repeated. “Also recorded” adds a separate entry of the source. Starred links: 1 amine or outer side, 2 acyl side, 3 side chain; linkers in the order of their positions; H or OH if unused. Positions of bridges follow the written chain, without caps; N, C: chain ends. Non-standard residues stand in square brackets, D forms with d. Ala(13C3,15N) = 13C3,15N-labelled alanine, [13CH3][13C@H]([15NH][*:1])[13C](=O)[*:2]

Columns and labels:
[1] = tested on: phosphorylated IRE1α; experiment: UPR marker phospho-IRE1α in TH-positive neurons after MPP+ injury; assay type: cell-based, rat; settings: for UPR modulating effect on IRE1α pathway: compared to wild-type C-CDNF
In short: (§1)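 Rat primary mesencephalic neurons were pretreated with test compound (PBS stock diluted in medium) from 4 h before injury. They were then exposed on DIV6 to 4 µM MPP+ for 48 h, six wells per condition. Fixed cells were double-stained for TH plus phospho-IRE1α, ATF4 or ATF6, with Hoechst nuclear counterstain. Twenty 10x images per well were analysed automatically for TH/phospho-IRE1α overlap or stained nuclei in TH+ cells. Results are % vs control; one-way ANOVA with Dunnett's test.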

[2] = tested on: nucleus-localized ATF4; experiment: UPR marker nucleus-localized ATF4 in TH-positive neurons after MPP+ injury; assay type: cell-based, rat; settings: for UPR modulating effect on PERK/ATF4 pathway: compared to wild-type C-CDNF
In short: as §1

[3] = tested on: nucleus-localized ATF6; experiment: UPR marker nucleus-localized ATF6 in TH-positive neurons after MPP+ injury; assay type: cell-based, rat
In short: as §1

[4] = target: T1, GRP78-NBD (Homo sapiens, UniProt P11021); experiment: SEC-SAXS of GRP78-NBD and its complexes with CDNF or C-CDNF; assay type: binding
In short: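 Recombinant human proteins expressed in E. coli: CDNF in T7 Shuffle Express (to keep disulfides), GRP78-NBD in BL21 Star (DE3). In-line SEC-SAXS used 10 μl at ~10 mg/ml on Superdex 200 Increase at 0.35 ml/min and 20 °C, in PBS pH 7.2 with 1.5% glycerol. Data were collected at EMBL P12 (Pilatus 6M) in a 1 mm quartz capillary.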

[5] = target: T1, GRP78-NBD; experiment: Spectral shift binding assay; settings: ligand up to 100 μM; 25 °C
In short: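 Tag-free GRP78-NBD (His-tagged, expressed in E. coli BL21 Star (DE3), cobalt-affinity purified, TEV-cleaved, SEC-polished) labelled with NT-650-NHS, held at 10 nM. Ligand serial dilutions were made in PBS pH 7.2 with 0.05% Tween 20, giving 100 μM to 3.05 nM final. Read on Monolith X at 25 °C, 100% LED, as the 670/650 nm ratio. Amplitude is the unbound-to-bound plateau difference.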

[6] = tested on: TH-positive dopamine neurons (rat primary mesencephalic neurons); assay type: cell-based; settings: for neuroprotective activity: any of the tested concentrations
In short: (§2)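 Rat primary mesencephalic neurons were used. On DIV6, medium (Neurobasal, B27, BDNF, GDNF) was replaced with medium containing 4 µM MPP+ for 48 h. Test compound, from PBS stocks diluted in medium, was added 4 h before MPP+. Six wells per condition; fixed, then immunostained for TH and α-synuclein. Twenty 10x images per well, automated count of TH+ neurons and TH/aSyn overlap area. Reported as % of untreated control; one-way ANOVA with Dunnett's test.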

[7] = tested on: α-synuclein (aSyn) aggregates in dopamine neurons; experiment: α-synuclein; assay type: cell-based, rat
In short: as §2

[8] = tested on: GRP78-NBD; settings: crystal structure; cited from earlier work
[9] = target: T1, GRP78-NBD; experiment: 2D 1H-13C HSQC NMR titration of 13C/15N-Ala labeled C-CDNF with GRP78-NBD; assay type: binding; settings: GRP78-NBD 0-65 µM
[10] = MPP+ injury, 4 µM, 48 h, p < 0.0001 vs control
[11] = SEC-SAXS, PBS pH 7.2, 1.5% glycerol, 20 °C

T1 sequence (P11021 26-382): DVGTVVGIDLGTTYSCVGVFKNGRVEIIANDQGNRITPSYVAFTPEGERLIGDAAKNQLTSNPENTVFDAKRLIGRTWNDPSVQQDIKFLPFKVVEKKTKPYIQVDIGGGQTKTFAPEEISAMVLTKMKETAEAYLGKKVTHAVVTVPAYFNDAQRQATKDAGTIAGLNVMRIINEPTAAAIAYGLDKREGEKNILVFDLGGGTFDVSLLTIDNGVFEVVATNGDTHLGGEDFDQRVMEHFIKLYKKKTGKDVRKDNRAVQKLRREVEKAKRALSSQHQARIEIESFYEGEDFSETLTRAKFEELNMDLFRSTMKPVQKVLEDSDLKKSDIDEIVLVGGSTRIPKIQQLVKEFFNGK

With C[n+]1ccc(-c2ccccc2)cc1 [MPP^+, 1-methyl-4-phenyl-pyrididium, reference compound] the “increase of S724 phosphorylated IRE1α from control cells” value [1, 10] was 81.0 ± 5.0%, the “increase of nucleus-localized ATF4 from control cells” value [2, 10] was 42.1 ± 6.1 and the “increase of nucleus-localized ATF6 from control cells” value [3, 10] was 79.5 ± 6.2.

In the case of “CDNF: Cerebral dopamine neurotrophic factor, CDNFWT (aa 25-187), expressed in E. coli”, the “complex formation with GRP78-NBD” value ([4]; shift of SEC-SAXS elution peak to earlier elution, excess ligand) is reported as “formed a complex with GRP78-NBD”.

With “GRP78-NBD: nucleotide-binding domain of GRP78 (aa 26-382), expressed in E. coli” the “Dmax (PDDF/P(r) analysis)” value [4, 11] was 6.5 nm and 6.5 ± 0.2 nm, the “Rg (Guinier Analysis)” value [4, 11] was 2.2 nm and 2.2 ± 0.1 nm and the “Envelope volume (ab initio modeling, Dammif)” value ([4]; from SEC-SAXS data) was 83 nm^3.

B1: C-CDNF-MT1 (protein)
peptide: KYEKTLDLASVDLRKMRVAELKQILHSWGEECRACAAATDYVNLIQELAPKYAATHPKTEL
modifications: disulfide 32-35
In the case of B1, the “binding to GRP78-NBD (spectral shift), in words” value [5] is reported as “do not bind to GRP78-NBD”, the “neuroprotective activity” value ([6]; MPP+ 48 h) is reported as “did not show any neuroprotective activity” and the “maximal increase of dopamine neuron survival from MPP+ model effect” value ([6]; maximal effect over tested concentrations (5-500 nM), p = 0.9771) is reported as 13.6 ± 6.7%. The “maximal reduction of aSyn aggregation from MPP+ model effect” value ([7]; maximal effect over tested concentrations (5-500 nM), p = 0.4382) was 21.2 ± 5.9%, the “UPR modulating effect on IRE1α pathway” value [1] was “nearly completely lost the UPR modulating effect” and the “UPR modulating effect on PERK/ATF4 pathway” value [2] was “nearly completely lost the UPR modulating effect”.

B2: C-CDNF-MT2: C-CDNF mutant E156/157/163A (peptide)
peptide: B1 peptide with E30A, E31A, A38K
modifications: disulfide 32-35
In the case of B2, the “binding to GRP78-NBD (spectral shift), in words” value [5] is reported as “do not bind to GRP78-NBD”, the “neuroprotective activity” value ([6]; MPP+ 48 h) is reported as “did not show any neuroprotective activity” and the “activity in neuroprotection or aSyn aggregation” value ([7]; all three tested concentrations, compared to wild-type C-CDNF) is reported as “very low activity in neuroprotection or aSyn aggregation”. The “UPR modulating effect on IRE1α pathway” value [1] was “nearly completely lost the UPR modulating effect” and the “UPR modulating effect on PERK/ATF4 pathway” value [2] was “nearly completely lost the UPR modulating effect”.

B3: C-CDNF-MT3 (protein)
chain: B1 peptide with R33A, A37E
modifications: disulfide 32-35
With B3 the “binding to GRP78-NBD (spectral shift), in words” value [5] was “impaired binding to GRP78-NBD; also recorded: weak binding to GRP78-NBD”, the “increase of dopamine neuron survival from MPP+ model effect” value ([6]; 500 nM, MPP+ 48 h, p = 0.0878) was 40.3 ± 8.4% and the “neuroprotective activity” value ([6]; MPP+ 48 h) was “reduced potency in the neuroprotection assay”. The “reduction in aSyn aggregation, change from MPP+ model effect” value ([7]; 500 nM, MPP+ 48 h, p = 0.0073) was −42.1 ± 7.7%, the “decrease in phospho-IRE1α” value ([1]; 500 nM, p = 0.0003) was 67.2 ± 6.0% and the “UPR modulating activity” value ([1]; 5 and 50 nM) was “loss of UPR modulating activity”. The “decrease in nuclear ATF4” value ([2]; 500 nM, p = 0.0498) was 55.3 ± 8.2% and the “ATF6 pathway modulating activity” value ([3]; 5-500 nM) was “dose-dependent effect”.

B4: MANF: mesencephalic astrocyte-derived neurotrophic factor (protein, UniProt P55145 25-182, looked up)
Mesencephalic …: LRPGDCEVCISYLGRFYQDLKDRDVTFSPATIENELIKFCREARGKENRLCYYIGATDDAATKIINEVSKPLAHHIPVEKICEKLKKKDSQICELKYDKQIDLSTVDLKKLRVKELKKILDDWGETCKGCAEKSDYIRKINELMPKYAPKAASARTDL
In the case of B4, the “binding to GRP78 nucleotide-binding domain” value [8] is listed as “binds to the regulatory, nucleotide-binding domain of GRP78 via its C-terminal domain”.

B5: ^13C/^15N-Ala-labeled C-CDNF: C-CDNF with labeled alanine residues A135, A145, A162, A175, A179, A180 (peptide)
peptide: KYEKTLDL[Ala(13C3,15N)]SVDLRKMRV[Ala(13C3,15N)]ELKQILHSWGEECRAC[Ala(13C3,15N)]EKTDYVNLIQEL[Ala(13C3,15N)]PKY[Ala(13C3,15N)][Ala(13C3,15N)]THPKTEL
modifications: disulfide 32-35
With B5 the “effect of GRP78-NBD titration on Ala methyl groups” value [9] was “The three well-resolved methyl groups of A145, A162 and A175 are clearly affected; also recorded: A179 and A180 do not display any clear effects”.
